Data set [1] concerns the target T1, CYP3A4 (Homo sapiens, UniProt P08684). Put plainly: Inhibition of CYP3A4 in human liver microsomes using testosterone as substrate at 10 uM by LC-MS-MS analysis relative to control. The class given is ADME, Microsome. The note with it: probe testosterone.
Data set [2] addresses T1, CYP3A4. The data set can be described thus: Time dependent inhibition of CYP3A4 in human liver microsomes using testosterone as substrate at 10 uM preincubated for 30 mins by LC-MS-MS analysis relative to control. Type of data set: ADME, Microsome. The conditions noted are these: probe testosterone, read-out: TDI. The procedure, abridged: (§1)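 CYP3A4 metabolism of testosterone was measured after 0 or 30 min preincubation of enzyme with test article at the indicated concentration. Activity lost via preincubation, relative to the zero-minute control with the same inhibitor, was the end point. 6β-OH testosterone was detected by LC-MS/MS with cortisone as internal standard.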

The target of a further data set is Cytochrome P450 3A4 (Homo sapiens, UniProt P08684). The data set can be described thus: Time dependent inhibition of CYP3A4 in human liver microsomes using testosterone as substrate by LC-MS-MS analysis relative to control. Type of data set: ADME, Microsome. The procedure, abridged:
as §1

The nature of data set [3]: Oral bioavailability in rat. Type of data set: ADME, organism-based. The note with it: in vivo.
Data set [4] in a line: Half life in rat. Type of data set: ADME, organism-based. The note with it: in vivo.
The target of data set [5] is Voltage-gated inwardly rectifying potassium channel KCNH2 (Homo sapiens, UniProt Q12809). The data set can be described thus: Inhibition of human ERG.
Chain of Voltage-gated inwardly rectifying potassium channel KCNH2 (Q12809 whole entry): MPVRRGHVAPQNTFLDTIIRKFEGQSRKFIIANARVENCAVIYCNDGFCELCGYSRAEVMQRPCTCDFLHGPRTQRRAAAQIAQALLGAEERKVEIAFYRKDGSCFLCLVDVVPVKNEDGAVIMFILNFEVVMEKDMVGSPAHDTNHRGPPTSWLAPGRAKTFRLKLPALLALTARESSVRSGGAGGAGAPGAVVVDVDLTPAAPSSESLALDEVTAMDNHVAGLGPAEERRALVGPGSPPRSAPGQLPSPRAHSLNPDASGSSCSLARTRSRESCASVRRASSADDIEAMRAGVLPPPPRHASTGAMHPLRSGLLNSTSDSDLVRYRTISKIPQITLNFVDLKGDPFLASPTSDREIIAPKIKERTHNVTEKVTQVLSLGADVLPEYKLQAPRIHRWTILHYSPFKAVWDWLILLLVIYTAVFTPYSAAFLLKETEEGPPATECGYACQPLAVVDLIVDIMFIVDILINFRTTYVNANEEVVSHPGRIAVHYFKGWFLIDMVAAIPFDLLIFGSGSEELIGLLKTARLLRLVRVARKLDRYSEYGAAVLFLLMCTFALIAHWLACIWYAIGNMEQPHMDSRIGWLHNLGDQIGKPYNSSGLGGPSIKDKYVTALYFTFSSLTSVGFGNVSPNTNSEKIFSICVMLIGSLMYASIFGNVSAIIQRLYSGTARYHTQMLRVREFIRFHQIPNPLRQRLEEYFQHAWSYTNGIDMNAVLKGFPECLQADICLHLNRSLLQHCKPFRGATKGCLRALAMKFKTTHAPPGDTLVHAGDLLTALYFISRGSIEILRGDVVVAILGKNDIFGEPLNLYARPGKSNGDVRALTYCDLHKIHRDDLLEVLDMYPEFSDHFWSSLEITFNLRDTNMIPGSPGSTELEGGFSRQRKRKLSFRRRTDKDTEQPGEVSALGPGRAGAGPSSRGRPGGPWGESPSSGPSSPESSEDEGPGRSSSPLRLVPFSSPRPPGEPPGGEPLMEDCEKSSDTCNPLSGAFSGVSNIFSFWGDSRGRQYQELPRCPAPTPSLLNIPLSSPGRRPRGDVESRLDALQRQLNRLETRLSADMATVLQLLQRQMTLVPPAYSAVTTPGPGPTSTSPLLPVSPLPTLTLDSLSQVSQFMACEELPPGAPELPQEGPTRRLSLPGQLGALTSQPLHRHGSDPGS
The nature of data set [6]: Volume of distribution at steady state in dog. Type of data set: ADME, organism-based, Canis lupus familiaris. The conditions noted are these: in vivo, read-out: Vdss.
Data set [7] in a line: Half life in dog. Type of data set: ADME, organism-based, Canis lupus familiaris. The note with it: in vivo.
Data set [8] can be described thus: Oral bioavailability in dog. The class given is ADME, organism-based, Canis lupus familiaris. The conditions noted are these: in vivo.
Data set [9] in a line: Plasma clearance in rat. The class given is ADME, organism-based.
A short description of data set [10]: Plasma clearance in dog. The class given is ADME, organism-based, Canis lupus familiaris.
Data set [11] in a line: Volume of distribution at steady state in rat. The class given is ADME, organism-based. The note with it: in vivo, read-out: Vdss.

T1 sequence (P08684 whole entry): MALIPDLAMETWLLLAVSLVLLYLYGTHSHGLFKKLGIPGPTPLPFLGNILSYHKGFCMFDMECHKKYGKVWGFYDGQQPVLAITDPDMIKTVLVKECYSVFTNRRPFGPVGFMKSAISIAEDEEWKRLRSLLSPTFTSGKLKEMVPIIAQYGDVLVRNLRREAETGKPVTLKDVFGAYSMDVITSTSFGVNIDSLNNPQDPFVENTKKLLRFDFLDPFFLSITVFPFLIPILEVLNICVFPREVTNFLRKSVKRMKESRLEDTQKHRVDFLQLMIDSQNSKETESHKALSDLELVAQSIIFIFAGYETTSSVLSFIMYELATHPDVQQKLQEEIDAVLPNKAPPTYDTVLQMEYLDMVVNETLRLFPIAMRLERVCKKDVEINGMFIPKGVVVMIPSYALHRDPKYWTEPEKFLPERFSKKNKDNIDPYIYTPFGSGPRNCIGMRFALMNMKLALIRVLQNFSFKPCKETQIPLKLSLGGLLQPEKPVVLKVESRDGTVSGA
Chain of Cytochrome P450 3A4 (P08684 whole entry): as above

As to `Cn1cc(-c2cnc3ccc4ccc(CS(=O)(=O)NCc5cccnn5)cc4c(=O)c3c2)cn1`, the inhibition at 10 µM at CYP3A4 [1] was found to be 23%. Moreover, at CYP3A4 [2], the inhibition at 30 min, 10 µM turned out to be 14%.

Turning to `Cn1cc(-c2cnc3ccc4ccc(CC(=O)NCc5ccccn5)cc4c(=O)c3c2)cn1`, on Cytochrome P450 3A4, the TDI is less than 10%.

Consider `Cn1cc(-c2cnc3ccc4ccc(CS(=O)(=O)NCc5ccc(F)cc5F)cc4c(=O)c3c2)cn1`, for which, at CYP3A4 [1], the inhibition at 10 µM came out at 42%. Also, the inhibition at 30 min, 10 µM on CYP3A4 [2] turned out to be 17%.

On CYP3A4 [1], `Cn1cc(-c2cnc3ccc4ccc(CS(=O)(=O)NCc5cnsc5)cc4c(=O)c3c2)cn1` yielded an inhibition at 10 µM of 67%. The inhibition at 30 min, 10 µM on CYP3A4 [2] was found to be 13%.

With `Cn1cc(-c2cnc3ccc4ccc(CS(=O)(=O)NCc5ccccc5Cl)cc4c(=O)c3c2)cn1`, the inhibition at 10 µM against CYP3A4 [1] stood at 17%. Also, the inhibition at 30 min, 10 µM at CYP3A4 [2] turned out to be 0%.

Consider `CN(C)S(=O)(=O)Nc1ccc2ccc3ncc(-c4cnn(C)c4)cc3c(=O)c2c1`, for which the bioavailability in [3] was found to be 24%; in data set [8] it was 16%. The values for the half-life in [4] and in data set [7] were 42 min and 48 min, respectively. Also, in [5], the “inhibition (INH)” value is listed as “Not Active”. Also, on CYP3A4 [2], the inhibition at 30 min, 10 µM stood at 30%. Besides, the Vd in data set [6] worked out at 3.5 L/kg; in [11], 2.5 L/kg. Further, the clearance was found to be 40 mL/min/kg in [9] and 57 mL/min/kg in [10].

The compound `Cn1cc(-c2cnc3ccc4ccc(CS(=O)(=O)N[C@@H]5CCCC[C@@H]5N)cc4c(=O)c3c2)cn1` showed an inhibition at 10 µM against CYP3A4 [1] of 27%. For the same compound, on CYP3A4 [2], the inhibition at 30 min, 10 µM stood at 20%.

At CYP3A4 [1], `CN(C)S(=O)(=O)Cc1ccc2ccc3ncc(-c4cnn(C)c4)cc3c(=O)c2c1` displayed an inhibition at 10 µM of 0%. Besides, the inhibition at 30 min, 10 µM on CYP3A4 [2] is 6%.

As for `Cn1cc(-c2cnc3ccc4ccc(CS(=O)(=O)Nc5ccccc5)cc4c(=O)c3c2)cn1`, on CYP3A4 [1], the inhibition at 10 µM was 28%. At CYP3A4 [2], the inhibition at 30 min, 10 µM stood at 50%.

Regarding `Cn1cc(-c2cnc3ccc4ccc(CS(=O)(=O)NCC5CCCCN5)cc4c(=O)c3c2)cn1` (centres undefined), the inhibition at 10 µM against CYP3A4 [1] is 29%. On CYP3A4 [2], the inhibition at 30 min, 10 µM amounted to 1%.

`Cn1cc(-c2cnc3ccc4ccc(CS(=O)(=O)N[C@@H]5CCCC[C@H]5N)cc4c(=O)c3c2)cn1`: the inhibition at 10 µM on CYP3A4 [1] worked out at 30%. Moreover, the inhibition at 30 min, 10 µM on CYP3A4 [2] was 30%.
